From paper PMC3958936 (Bioorganic & medicinal chemistry, 2013)

Legend:
cancer cell lines = conditions: cell culture, variety of cancer cell lines; cited from earlier work
[1] = tested on: immortalized mouse embryonic fibroblasts (MEFs); type: cell-based; conditions: for IC50: Mus musculus, Fibroblast, read-out: estimated IC50, MEFs; for fold loss in activity in MEFs compared with cancer cell lines: estimated
DNA polymerases α and β = conditions: read-out: IC50, DNA polymerases α and β; direct in vitro inhibition; cited from earlier work
SK-MEL2 = test: Proliferation assay on SK-MEL2 cultured with reduced serum, 5% FBS; type: cell-based; conditions: 5% FBS versus 10% FBS
[2] = tested on: HeLa, RKO, HaCaT, Jurkat T, BAEC; test: Cell proliferation assays, first generation, statements pooled over cell lines; type: cell-based; conditions: for anti-proliferative IC50 values, in words: first generation protocol, cell lines tested
IL-2 reporter gene = conditions: Jurkat T cells; data previously reported; ref Romo et al.[29]; cited from earlier work
[3] = tested on: xenograft mouse models, melanoma models; conditions: several xenograft mouse models; cited from earlier work
Jurkat T cells = test: MTT cell proliferation assay, second-generation analogs, Jurkat T; type: cell-based, human; conditions: versus DMDAPatA (2)
How it was run: (§1)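 HeLa and SK-MEL2 cells were grown in DMEM, Jurkat T cells in RPMI 1640, each with 10% FBS and pen-strep at 37 °C, 5% CO2. Adherent lines were seeded at 2000 cells/well and allowed to recover overnight; Jurkat were seeded at 5000 cells/well with no recovery. Compound was given in 0.1% DMSO final for 72 h, then MTT read-out.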

SK-MEL2 melanoma cells = test: MTT cell proliferation assay, second-generation analogs, SK-MEL2; type: cell-based; conditions: versus DMDAPatA (2)
How it was run: as §1

[4] = tested on: HeLa, Jurkat T cells, and SK-MEL2; test: MTT cell proliferation assays, statements pooled over all three cell lines; type: cell-based; conditions: for cell proliferation inhibition activity, in words: all cell lines tested
[5] = tested on: cap-dependent (eIF4AI/II-dependent) translation; test: In vitro translation assay in rabbit reticulocyte lysate, cap-dependent cistron; type: biochemical; conditions: for fold loss of activity in in vitro translation assay: versus DMDAPatA (2)
How it was run: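 Bicistronic reporter mRNA (cap-dependent firefly cistron; HCV IRES-driven Renilla cistron) was SP6-transcribed from linearized plasmid and purified. 200 ng RNA was translated in 20 μl rabbit reticulocyte lysate reactions with 70 mM KCl, 2 mM DTT and RNasin. Compound in DMSO was added at 5% (v/v) final. Reactions ran 1.5 h at 30 °C, then dual-luciferase read-out. Duplicates; 4 independent assays; IC50 by curve fitting, averaged.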

HeLa = test: MTT cell proliferation assay, second-generation analogs, HeLa; type: cell-based, human; conditions: versus DMDAPatA (2)
How it was run: as §1

In the case of CC(/C=C/C(C)=C/[C@@H]1Cc2nc(cs2)CCCCC(=O)O[C@@H](C)C/C(C)=C/C=C\C(=O)O1)=C\CN(C)C [Compound 2, C5-des-methyl, C3-des-amino pateamine A], the “anti-proliferative IC50 values in cancer cell lines, in words” value (cancer cell lines) is listed as “approximately single-digit nanomolar”, the IC50 [1] is listed as greater than 50 nM and the “fold loss in activity in MEFs compared with cancer cell lines” value [1] is listed as “roughly 5 fold”. For the same compound, the IC50 (DNA polymerases α and β) was 3000 to 19000 nM, the “fold reduced anti-proliferative activity under 5% FBS” value (SK-MEL2) was “roughly 2 fold” and the “fold lower activity than PatA in cell proliferation assays” value ([2]; DMDAPatA versus PatA) was “roughly 10 fold”. The “anti-proliferative IC50 values, in words” value [2] was “single-digit nanomolar”, the “IC50 (nM) IL-2 reporter gene assay” value (IL-2 reporter gene) was “sub-nanomolar” and the “anticancer activity in xenograft mouse models” value [3] was “potent anticancer activity in several xenograft mouse models with especially significant regressions in melanoma models”.

For C/C(Br)=C\[C@@H]1Cc2nc(cs2)CCCCC(=O)O[C@@H](C)C/C(C)=C/C=C\C(=O)O1 [Compound 5], the “fold loss of activity in Jurkat T cells” value (Jurkat T cells) was no less than 700 fold and the “fold loss of activity in SK-MEL2 cells” value (SK-MEL2 melanoma cells) was no less than 700 fold.

In the case of C/C(Br)=C\[C@@H]1Cc2nc(cs2)CCCCC(=O)O[C@@H](C)C/C(C)=C/C=C/C(=O)O1 [Compound 6], the “cell proliferation inhibition activity, in words” value [4] is reported as “inactive”.

In the case of CC(/C=C/C(C)=C/[C@@H]1Cc2nc(cs2)CCCCC(=O)O[C@@H](C)C/C(C)=C/C=C\C(=O)O1)=C\CN1CCOCC1 [Compound 9b], the IC50 [1] is reported as greater than 2000 nM, the “fold loss in activity in MEFs compared with cancer cell lines” value [1] is reported as “roughly 5 fold” and the “fold increase of activity under 5% FBS” value (SK-MEL2) is reported as “roughly 2 fold”. For the same compound, the “fold loss of activity in Jurkat T cells” value (Jurkat T cells) was “at least 700 fold”, the “fold loss of activity in in vitro translation assay” value [5] was “roughly 3 fold” and the “fold loss of activity in HeLa cells” value (HeLa) was “greater than 400 fold”. For the same compound, the “fold loss of activity in SK-MEL2 cells” value (SK-MEL2 melanoma cells) was “approximately 25 fold”.

With CC(/C=C/C(C)=C/[C@@H]1Cc2nc(cs2)CCCCC(=O)O[C@@H](C)C/C(C)=C/C=C\C(=O)O1)=C\CN1CCCC1 [Compound 9c] the “fold loss of activity in all cell lines” value ([4]; versus DMDAPatA (2), HeLa, SK-MEL2, Jurkat T) was roughly 2 fold, the IC50 [1] was greater than 100 nM and the “fold loss of activity in in vitro translation assay” value [5] was 2 fold.

In the case of CC(/C=C/C=C/CO)=C\[C@@H]1Cc2nc(cs2)CCCCC(=O)O[C@@H](C)C/C(C)=C/C=C\C(=O)O1 [Compound 9e], the “IC50 (nM) cap-dependent translation inhibition” value ([5]; rabbit reticulocyte lysate, 30 °C, 1.5 h, ± 1 standard deviation, N.E. = no effect up to concentration (nM) in parentheses) is reported as “a degree of activity at high concentration”.

For CC(/C=C/C(C)=C/[C@@H]1Cc2nc(cs2)CCCCC(=O)O[C@@H](C)C/C(C)=C/C#CC(=O)O1)=C\CN(C)C [Compound 10a], the “cell proliferation inhibition activity, in words” value [4] was “no effect was observed”.

For COCCC/C=C/C(C)=C/[C@@H]1Cc2nc(cs2)CCCCC(=O)O[C@@H](C)C/C(C)=C/C#CC(=O)O1 [Compound 10f], the “cell proliferation inhibition activity, in words” value [4] was “did not demonstrate any significant cell proliferation inhibition activity”.

For CC(/C=C/CCCO)=C\[C@@H]1Cc2nc(cs2)CCCCC(=O)O[C@@H](C)C/C(C)=C/C#CC(=O)O1 [Compound 10g], the “cell proliferation inhibition activity, in words” value [4] was “did not demonstrate any significant cell proliferation inhibition activity”.

In the case of CC(/C=C/C(C)=C/[C@@H]1Cc2nc(cs2)[C@@H](C)C[C@@H](N)CC(=O)O[C@@H](C)C/C(C)=C/C=C\C(=O)O1)=C\CN(C)C [PatA (1), pateamine A, reference compound], the “anti-proliferative IC50 values in cancer cell lines, in words” value (cancer cell lines) is listed as “sub-nanomolar range” and the “anti-proliferative IC50 values, in words” value [2] is listed as “sub-nanomolar”.
